Measurements published in PMC5792653 (Nature chemical biology, 2017).
pIC50: −log10 of the molar value.

Assays:
[1] = test system: N.crassa; assay: Protein degradation; format: cell-based, Neurospora crassa
Outline: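 N. crassa grown in liquid medium (2% glucose, 2% arginine, 1× Vogel's) and treated with 10 μg/ml cycloheximide, 50 μM test compound (DMSO), or both. Whole-cell lysates taken at time points; 400 μg protein per lane blotted with VVD, FRQ and β-tubulin antibodies, with ECL detection on film. Three independent cultures.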

[2] = biological target: 20S proteasome (Homo sapiens, UniProt P28072+P28074+Q99436); assay: 20S proteasome assay; format: biochemical
Outline: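 Purified 20S proteasome (1.4 nM) preincubated at 37°C in 25 mM Hepes pH 7.6, 0.5 mM EDTA, 0.03% SDS. Fluorogenic substrates Suc-LLVY-AMC, Suc-LY-AMC, Bz-VGR-AMC or Z-LLE-AMC added to 10 μM final. Hydrolytic activity read as rate of AMC release by fluorescence at 20 min intervals.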

[3] = biological target: T1, AMSH (Homo sapiens, UniProt O95630); assay: In vitro AMSH activity assay; format: biochemical
T1 sequence (O95630 1-424): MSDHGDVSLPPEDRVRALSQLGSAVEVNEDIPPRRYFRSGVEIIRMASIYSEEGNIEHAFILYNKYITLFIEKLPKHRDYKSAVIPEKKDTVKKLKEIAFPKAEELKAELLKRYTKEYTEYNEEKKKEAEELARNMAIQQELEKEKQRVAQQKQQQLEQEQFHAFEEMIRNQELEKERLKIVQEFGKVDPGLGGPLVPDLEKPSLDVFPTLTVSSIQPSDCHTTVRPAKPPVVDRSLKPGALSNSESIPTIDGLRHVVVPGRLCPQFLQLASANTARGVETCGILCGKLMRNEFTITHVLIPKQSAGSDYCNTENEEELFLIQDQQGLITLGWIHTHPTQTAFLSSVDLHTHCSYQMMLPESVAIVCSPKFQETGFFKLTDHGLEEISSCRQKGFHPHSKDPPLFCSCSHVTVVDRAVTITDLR

[4] = test system: zebrafish embryos; conditions: cited from earlier work
[5] = biological target: RNA polymerase I (Saccharomyces cerevisiae, UniProt P10964+P22138); assay: In vitro run-off transcription using tailed templates, Pol I; format: biochemical, S.cerevisiae; conditions: affinity purified polymerase
[6] = test system: angiogenesis in mice; conditions: cited from earlier work
[7] = test system: HeLa cells; assay: Accumulation of ubiquitylated proteins; format: cell-based
[8] = test system: HEK293T cells
[9] = biological target: T2, USP5 (Homo sapiens, UniProt P45974); assay: In vitro DUB activity assay, USP5; format: biochemical; conditions: 50 μM THL
T2 sequence (P45974 1-858): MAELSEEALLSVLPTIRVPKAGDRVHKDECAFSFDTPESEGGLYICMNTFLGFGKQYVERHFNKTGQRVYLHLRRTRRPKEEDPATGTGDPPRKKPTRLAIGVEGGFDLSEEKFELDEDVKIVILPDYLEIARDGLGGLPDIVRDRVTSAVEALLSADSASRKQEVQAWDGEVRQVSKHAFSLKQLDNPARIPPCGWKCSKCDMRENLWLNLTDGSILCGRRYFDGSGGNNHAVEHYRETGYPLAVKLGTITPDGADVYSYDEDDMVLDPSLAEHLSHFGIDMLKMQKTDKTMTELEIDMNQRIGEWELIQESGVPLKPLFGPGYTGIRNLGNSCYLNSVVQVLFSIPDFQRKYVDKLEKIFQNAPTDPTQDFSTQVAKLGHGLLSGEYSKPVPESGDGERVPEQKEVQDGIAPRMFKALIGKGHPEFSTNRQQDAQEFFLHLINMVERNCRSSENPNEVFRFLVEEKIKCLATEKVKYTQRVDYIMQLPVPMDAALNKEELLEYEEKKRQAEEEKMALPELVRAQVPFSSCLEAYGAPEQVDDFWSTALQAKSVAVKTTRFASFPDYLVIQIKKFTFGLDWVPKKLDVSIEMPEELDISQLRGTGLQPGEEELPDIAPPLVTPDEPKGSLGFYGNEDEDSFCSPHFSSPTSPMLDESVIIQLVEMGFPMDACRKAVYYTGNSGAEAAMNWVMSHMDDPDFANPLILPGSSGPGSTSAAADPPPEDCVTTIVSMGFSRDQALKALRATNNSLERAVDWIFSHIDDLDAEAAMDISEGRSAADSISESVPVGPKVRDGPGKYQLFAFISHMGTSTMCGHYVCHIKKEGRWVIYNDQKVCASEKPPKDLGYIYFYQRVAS
Outline: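 Human USP25 or USP5 expressed in E. coli and purified. Enzyme (4 nM) preincubated 30 min at 30°C in Hepes pH 7.3 buffer (KOAc, Mg(OAc)2, EGTA, 1 mM DTT, Tween 20, ovalbumin, protease inhibitors) with DMSO, 50 μM test compound or 50 μM PR619. Reaction started with 1 μM K48-linked tetra-ubiquitin, stopped after 10 or 30 min with SDS sample buffer plus DTT, and analysed by anti-Ub Western blot.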

[10] = biological target: RNA polymerase II (Saccharomyces cerevisiae, UniProt P04050+P08518); assay: In vitro run-off transcription using tailed templates, Pol II; format: biochemical, S.cerevisiae; conditions: affinity purified polymerase
[11] = test system: N.crassa; assay: RNA sequencing; format: cell-based, Neurospora crassa
Outline: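 N. crassa treated with 50 μM test compound for 0, 40 and 120 min, then RNA sequenced. Read counts normalised to reads mapping to supercontig 8 (ribosomal loci). Genes in the lower quartile of mean reads discarded as not expressed.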

[12] = biological target: Rpn11 (Homo sapiens, UniProt O00487); assay: In vitro Rpn11 activity assay; format: biochemical
[13] = biological target: RNA polymerase III (Saccharomyces cerevisiae, UniProt P04051+P22276); assay: In vitro run-off transcription using tailed templates, Pol III; format: biochemical, S.cerevisiae; conditions: affinity purified polymerase
[14] = test system: HeLa cells; assay: Turnover of c-MYC in HeLa cells; format: cell-based; conditions: 10 μM THL
[15] = test system: HeLa cells; assay: HeLa cell adhesion measurement; format: cell-based
Outline: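 HeLa cells (DMEM, 10% FCS, penicillin/streptomycin) densely seeded at 200.000 per well. After 24 h, test compound or MG132 (DMSO) added at the indicated final concentrations from a dilution series to keep added volume constant. After 2 h, supernatant removed and detached cells counted in a Neubauer chamber. Alternatively, adhesion judged by microscopic morphology at 20×.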

Structure (SMILES): CC(=O)Nc1c2sscc-2n(C)c1=O [THL, thiolutin]
- degradation of FRQ [1]: blocked but resumed after a wash-out
- degradation of VVD ([1]; 50 μM THL alone or with CHX): completely blocked degradation
- trypsin-, chymotrypsin-, and caspase-like activities of the proteolytic core [2]: did not inhibit
- AMSH IC50 relative to that measured for Rpn11 ([3]; AMSH IC50 higher than Rpn11 IC50): ~8 fold
- pIC50 ([3]; IC50, inhibition of AMSH, absence of Zn(cyclen)^2+): 5.40
- inhibition of AMSH in presence of Zn(cyclen)^2+ ([3]; presence of Zn(cyclen)^2+): inhibition was reversible by Zn(cyclen)^2+
- lethality of zebrafish embryos [4]: high lethality
- inhibition of yeast RNA polymerase I, run-off transcription [5]: None of the three yeast polymerases were inhibited
- angiogenesis in mice [6]: inhibition of angiogenesis
- accumulation of ubiquitylated proteins in HeLa cells [7]: ubiquitylated proteins accumulated
- overall concentration of intracellular Zn^2+ [8]: did not reduce
- de-ubiquitylation of substrates by UPS5 [9]: did not inhibit
- inhibition of yeast RNA polymerase II, run-off transcription [10]: None of the three yeast polymerases were inhibited
- global gene expression (RNAseq) ([11]; 50 μM THL for 40 or 120 min): vast majority of genes were efficiently downregulated
- number of up-regulated genes (RNAseq) ([11]; 50 μM THL, 0, 40, 120 min): 267 genes
- inhibition of Rpn11 in presence of excess Zn(cyclen)^2+ ([12]; 1 mM DTT and 0,1 mM Zn(cyclen)^2+): abrogated inhibition of Rpn11
- inhibition of deubiquitylation of substrates by 19S, oxidized versus reduced THL ([12]; purified 26S, absence and presence of 1 mM DTT): only reduced THL inhibited
- inhibition of yeast RNA polymerase III, run-off transcription [13]: None of the three yeast polymerases were inhibited
- degradation of c-MYC [14]: blocked degradation of c-MYC
- adhesion / detachment of HeLa cells [15]: efficiently inhibited adhesion
